Active and inactive are the calls of the source. The rule behind the calls is not given here.
Columns and labels:
[1] = Tmax in Sprague-Dawley rat at 10 mg/kg, po by LC-ESI-MS analysis; type: ADME, organism-based; details: in vivo
Outline: (§1)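 SD rats dosed orally (3 or 10 mg/kg) or by intravenous injection (1 mg/kg). Plasma PK parameters derived per route: Cmax, AUC0-t, Tmax, t1/2 and F after oral dosing; CL, AUC0-t, MRT, t1/2 and Vdss after iv dosing. Mean ± SD from three independent experiments (n = 3).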

[2] = Cmax in Sprague-Dawley rat at 3 mg/kg, po by LC-ESI-MS analysis; type: ADME, organism-based; design: dose 3 mg/kg, route oral; details: in vivo; outline: as §1
Rattus norvegicus [3] = assay: Subacute toxicity in Sprague-Dawley rat assessed as effect on survival rate at 50 to 100 mg/kg, po administered once daily for 2 weeks; type: organism-based; details: in vivo, 336 h
Outline: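 SD rats dosed orally once daily for two weeks at 50 mg/kg and 100 mg/kg. Subacute toxicity was assessed over the dosing period from survival rate, behaviour, food intake and organ coefficients.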

Rattus norvegicus [4] = assay: Antidiabetic activity in Sprague-Dawley rat assessed as reduction in blood glucose excursion at 10 to 20 mg/kg, po administered 60 mins prior to glucose challenge by OGTT; type: functional, organism-based
Outline: (§2)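 OGTT in SD rats: compound given orally 60 min before a 3.0 g/kg glucose challenge. Blood glucose followed over time, and AUC0-60min or AUC0-120min calculated versus vehicle group. Mean ± SD, n = 8.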

[5] = Elimination half life in Sprague-Dawley rat at 1 mg/kg, iv by LC-ESI-MS analysis; type: ADME, organism-based; details: in vivo, read-out: beta t1/2 (converted); outline: as §1
[6] = AUC (0 to t) in Sprague-Dawley rat at 3 mg/kg, po by LC-ESI-MS analysis; type: ADME, organism-based; details: in vivo; outline: as §1
[7] = Elimination half life in Sprague-Dawley rat at 3 mg/kg, po by LC-ESI-MS analysis; type: ADME, organism-based; details: in vivo, read-out: beta t1/2 (converted); outline: as §1
Cytochrome P450 2C9 = Cytochrome P450 2C9 (Homo sapiens, UniProt P11712); assay: Inhibition of CYP2C9 (unknown origin); type: ADME
Sequence of Cytochrome P450 2C9 (P11712 whole entry): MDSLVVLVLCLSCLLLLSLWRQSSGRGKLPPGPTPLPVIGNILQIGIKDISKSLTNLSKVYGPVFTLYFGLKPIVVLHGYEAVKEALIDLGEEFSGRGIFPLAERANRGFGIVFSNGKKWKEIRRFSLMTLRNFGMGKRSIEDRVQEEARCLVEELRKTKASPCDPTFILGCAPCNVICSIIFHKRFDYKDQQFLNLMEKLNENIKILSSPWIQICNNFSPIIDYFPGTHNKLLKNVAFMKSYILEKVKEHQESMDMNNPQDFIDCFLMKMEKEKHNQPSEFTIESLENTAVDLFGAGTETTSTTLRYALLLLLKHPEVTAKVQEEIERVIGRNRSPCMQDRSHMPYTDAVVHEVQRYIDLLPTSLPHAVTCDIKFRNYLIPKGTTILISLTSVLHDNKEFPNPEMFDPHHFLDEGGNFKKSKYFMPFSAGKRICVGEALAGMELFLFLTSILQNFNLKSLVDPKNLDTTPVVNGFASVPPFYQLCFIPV

Rattus norvegicus [8] = assay: Antidiabetic activity in Sprague-Dawley rat assessed as reduction in blood glucose AUC (0 to 60 mins) at 10 to 20 mg/kg, po administered 60 mins prior to glucose challenge by OGTT; type: functional, organism-based; outline: as §2
Cytochrome P450 2C19 = Cytochrome P450 2C19 (Homo sapiens, UniProt P33261); assay: Inhibition of CYP2C19 (unknown origin); type: ADME
Sequence of Cytochrome P450 2C19 (P33261 whole entry): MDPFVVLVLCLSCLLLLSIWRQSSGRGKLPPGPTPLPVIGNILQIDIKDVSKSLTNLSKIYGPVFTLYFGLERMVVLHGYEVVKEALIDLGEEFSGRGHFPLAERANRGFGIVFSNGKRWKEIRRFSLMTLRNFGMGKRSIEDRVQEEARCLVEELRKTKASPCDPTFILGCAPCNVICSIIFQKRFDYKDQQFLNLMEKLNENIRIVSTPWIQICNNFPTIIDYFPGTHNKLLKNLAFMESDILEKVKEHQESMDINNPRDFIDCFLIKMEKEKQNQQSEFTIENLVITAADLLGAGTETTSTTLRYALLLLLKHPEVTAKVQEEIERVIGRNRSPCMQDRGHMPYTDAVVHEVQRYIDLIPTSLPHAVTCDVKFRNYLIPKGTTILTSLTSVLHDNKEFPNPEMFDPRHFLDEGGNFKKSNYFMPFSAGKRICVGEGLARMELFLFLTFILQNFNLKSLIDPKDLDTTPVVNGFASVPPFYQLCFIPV

[9] = molecular target: T1, Solute carrier organic anion transporter family member 1B3 (Homo sapiens, UniProt Q9NPD5); assay: Inhibition of human OATP1B3; type: ADME
T1 sequence (Q9NPD5 whole entry): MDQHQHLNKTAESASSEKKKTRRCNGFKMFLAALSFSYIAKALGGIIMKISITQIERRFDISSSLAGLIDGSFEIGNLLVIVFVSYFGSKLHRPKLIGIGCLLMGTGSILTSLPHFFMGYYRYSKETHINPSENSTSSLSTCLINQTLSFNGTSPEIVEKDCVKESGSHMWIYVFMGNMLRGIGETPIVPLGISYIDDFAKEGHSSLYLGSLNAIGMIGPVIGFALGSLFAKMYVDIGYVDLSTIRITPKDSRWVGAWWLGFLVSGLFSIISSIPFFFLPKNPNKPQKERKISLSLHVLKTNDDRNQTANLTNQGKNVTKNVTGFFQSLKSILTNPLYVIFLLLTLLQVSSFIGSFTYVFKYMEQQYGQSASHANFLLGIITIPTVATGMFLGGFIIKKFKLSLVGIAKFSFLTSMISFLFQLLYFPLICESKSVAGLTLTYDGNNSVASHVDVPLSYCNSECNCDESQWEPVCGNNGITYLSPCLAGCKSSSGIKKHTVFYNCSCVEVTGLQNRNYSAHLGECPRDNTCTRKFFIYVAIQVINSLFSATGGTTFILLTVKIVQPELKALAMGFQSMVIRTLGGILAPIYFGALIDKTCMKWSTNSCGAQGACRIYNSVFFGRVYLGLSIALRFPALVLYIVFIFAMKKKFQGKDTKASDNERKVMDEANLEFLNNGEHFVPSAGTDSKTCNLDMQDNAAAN

Cytochrome P450 3A4 = Cytochrome P450 3A4 (Homo sapiens, UniProt P08684); assay: Inhibition of CYP3A4 (unknown origin); type: ADME
Sequence of Cytochrome P450 3A4 (P08684 whole entry): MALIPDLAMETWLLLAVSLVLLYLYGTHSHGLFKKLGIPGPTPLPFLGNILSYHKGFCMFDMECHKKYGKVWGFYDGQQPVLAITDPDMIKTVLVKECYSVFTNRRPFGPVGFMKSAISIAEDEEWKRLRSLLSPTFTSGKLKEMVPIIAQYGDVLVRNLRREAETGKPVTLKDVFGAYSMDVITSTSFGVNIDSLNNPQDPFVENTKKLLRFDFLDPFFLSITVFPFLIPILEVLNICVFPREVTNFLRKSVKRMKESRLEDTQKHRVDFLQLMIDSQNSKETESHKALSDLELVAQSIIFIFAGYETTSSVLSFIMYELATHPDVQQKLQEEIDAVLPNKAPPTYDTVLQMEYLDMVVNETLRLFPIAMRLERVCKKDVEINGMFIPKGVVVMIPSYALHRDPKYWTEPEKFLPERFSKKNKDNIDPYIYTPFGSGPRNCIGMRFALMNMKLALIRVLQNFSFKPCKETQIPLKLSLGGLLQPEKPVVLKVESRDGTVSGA

[10] = molecular target: T2, Solute carrier organic anion transporter family member 1B1 (Homo sapiens, UniProt Q9Y6L6); assay: Inhibition of human […]
T2 sequence (Q9Y6L6 whole entry): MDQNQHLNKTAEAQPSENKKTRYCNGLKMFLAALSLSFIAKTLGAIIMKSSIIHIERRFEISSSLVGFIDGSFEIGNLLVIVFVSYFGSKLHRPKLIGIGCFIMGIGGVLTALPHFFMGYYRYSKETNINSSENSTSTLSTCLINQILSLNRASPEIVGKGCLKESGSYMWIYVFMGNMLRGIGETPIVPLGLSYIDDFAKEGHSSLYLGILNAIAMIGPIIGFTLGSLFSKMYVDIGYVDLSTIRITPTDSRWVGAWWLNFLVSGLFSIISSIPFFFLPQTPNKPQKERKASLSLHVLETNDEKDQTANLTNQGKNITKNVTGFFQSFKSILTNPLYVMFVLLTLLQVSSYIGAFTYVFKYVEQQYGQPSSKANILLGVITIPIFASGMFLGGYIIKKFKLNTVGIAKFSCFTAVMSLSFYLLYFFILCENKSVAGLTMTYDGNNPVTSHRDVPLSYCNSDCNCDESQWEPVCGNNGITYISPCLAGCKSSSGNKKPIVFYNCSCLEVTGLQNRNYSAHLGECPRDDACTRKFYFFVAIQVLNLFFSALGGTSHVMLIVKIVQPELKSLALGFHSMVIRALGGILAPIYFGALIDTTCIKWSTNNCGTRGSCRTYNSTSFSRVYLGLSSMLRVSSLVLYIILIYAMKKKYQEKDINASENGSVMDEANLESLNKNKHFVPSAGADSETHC

Cytochrome P450 2B6 = molecular target: T3, Cytochrome P450 2B6 (Homo sapiens, UniProt P20813); assay: Inhibition of CYP2B6 (unknown origin); type: ADME
T3 sequence (P20813 whole entry): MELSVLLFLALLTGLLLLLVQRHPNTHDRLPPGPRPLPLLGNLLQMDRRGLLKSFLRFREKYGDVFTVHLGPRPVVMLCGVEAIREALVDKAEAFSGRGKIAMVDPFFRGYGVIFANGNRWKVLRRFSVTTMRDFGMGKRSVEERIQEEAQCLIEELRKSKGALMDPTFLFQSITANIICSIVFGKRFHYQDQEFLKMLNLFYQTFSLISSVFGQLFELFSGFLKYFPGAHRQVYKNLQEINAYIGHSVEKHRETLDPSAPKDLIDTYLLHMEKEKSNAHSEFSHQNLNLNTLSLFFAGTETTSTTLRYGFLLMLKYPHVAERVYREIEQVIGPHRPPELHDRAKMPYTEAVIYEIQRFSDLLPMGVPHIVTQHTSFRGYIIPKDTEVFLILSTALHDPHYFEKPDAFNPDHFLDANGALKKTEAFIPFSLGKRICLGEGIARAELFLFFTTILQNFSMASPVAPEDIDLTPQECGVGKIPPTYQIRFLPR

**Q.** With `CC#C[C@@H](CC(=O)O)c1ccc(OC[C@H]2COc3ccc(Cl)cc3O2)cc1` as the compound, how does the Tmax [1] read?
**A.** The Tmax was 4 h.

**Q.** What about the Cmax [2] of the same compound?
**A.** Its Cmax is 9310 ng/mL.

**Q.** And the Activity (Rattus norvegicus [3])?
**A.** The Activity was “Non-Toxic”.

**Q.** And the Activity (Rattus norvegicus [4])?
**A.** The Activity was “Active”.

**Q.** What about the half-life [5] of the same compound?
**A.** Its half-life is 792 min.

**Q.** And the AUC(0-t) [6]?
**A.** Its AUC(0-t) is 140 µg·h/mL.

**Q.** What about the half-life [7] of the same compound?
**A.** The half-life was 966 min.

**Q.** What about the IC50 (Cytochrome P450 2C9) of the same compound?
**A.** The IC50 was 60.5 µM.

**Q.** What about the Activity (Rattus norvegicus [8]) of the same compound?
**A.** The Activity was “Active”.

**Q.** And the IC50 (Cytochrome P450 2C19)?
**A.** Its IC50 is greater than 100 µM.

**Q.** What about the IC50 [9] of the same compound?
**A.** Its IC50 is 39.5 µM.

**Q.** What about the IC50 (Cytochrome P450 3A4) of the same compound?
**A.** Its IC50 is greater than 100 µM.

**Q.** What about the IC50 [10] of the same compound?
**A.** The IC50 was greater than 100 µM.

**Q.** What about the IC50 (Cytochrome P450 2B6) of the same compound?
**A.** Its IC50 is 84.7 µM.

From ChEMBL document CHEMBL4261634, “Design and optimization of 2,3-dihydrobenzo[b][1,4]dioxine propanoic acids as novel GPR40 agonists with improved pharmacokinetic and safety profiles” (Bioorg Med Chem, 2018)
